For assay [1], the target named is Aldo-keto reductase family 1 member B1 (Rattus norvegicus) (UniProt P07943). The assay can be described thus: In vitro inhibitory activity against partially purified rat lens Aldose reductase at a dose of 5e-7M. The procedure, abridged:
(§1)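 Rat lens AR partially purified from male Wister rat lenses: homogenized in 10 mM phosphate pH 7.0 with 5 mM 2-mercaptoethanol and 1 mM EDTA, then 30–80% ammonium sulfate cut, dialyzed. NADPH decrease followed at 340 nm.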

Assay [2] deals with Aldo-keto reductase family 1 member B1 (Rattus norvegicus, UniProt P07943). The assay can be described thus: In vitro inhibitory activity against rat lens Aldose reductase. The procedure, abridged:
as §1

For assay [3], the target named is Aldo-keto reductase family 1 member A1 (Rattus norvegicus, UniProt P51635). Put plainly: In vitro inhibitory activity against rat kidney Aldehyde reductase.
Assay [4] can be described thus: Ratio of AR IC50 and ALR IC50 of rat lens and kidney enzyme. Type of assay: tissue-based. The note with it: Lens of camera-type eye.

A value given as a limit tells only on which side of the number the result lay.

From ChEMBL document CHEMBL1129571 (J Med Chem, 1996) come the findings set out here.

Aldo-keto reductase family 1 member A1, sequence (P51635 whole entry, looked up): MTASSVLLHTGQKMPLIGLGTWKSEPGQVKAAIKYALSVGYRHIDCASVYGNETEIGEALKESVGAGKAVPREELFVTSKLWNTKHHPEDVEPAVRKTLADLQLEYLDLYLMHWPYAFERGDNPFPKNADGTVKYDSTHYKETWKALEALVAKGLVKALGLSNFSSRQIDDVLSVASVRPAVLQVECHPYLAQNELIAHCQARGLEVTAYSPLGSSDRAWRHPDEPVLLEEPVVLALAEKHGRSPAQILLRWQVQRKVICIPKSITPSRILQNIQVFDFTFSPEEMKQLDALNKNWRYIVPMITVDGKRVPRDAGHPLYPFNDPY

In the case of `Cc1ccccc1CN1C(=O)C(=O)N(CC(=O)O)C1=O`, the inhibition (commonly the share of the control response that was lost under treatment) in assay [1] was 41%.
`O=C(O)CN1C(=O)C(=O)N(Cc2ccc(Cl)c(Cl)c2)C1=O`: the figures for the 50% inhibitory concentration (IC50) in assay [2] and in assay [3] were 50 nM and above 100000 nM, respectively. The compound further came in with an inhibition in assay [1] of 77%. In addition, the Ratio in assay [4] was above 2000.
`O=C(O)CN1C(=O)C(=O)N(Cc2cccc([N+](=O)[O-])c2)C1=O`: the inhibition in assay [1] turned out to be 75%.
Take `O=C(O)CN1C(=O)C(=O)N(CCc2ccc(Br)cc2)C1=O`: the inhibition in assay [1] was determined as 47%.
As for `O=C(O)CN1C(=O)C(=O)N(CCc2cccc([N+](=O)[O-])c2)C1=O`, the inhibition in assay [1] came to 36%.
In assay [1], `O=C(O)CN1C(=O)C(=O)N(CCc2ccc(Cl)c(Cl)c2)C1=O` returned an inhibition of 57%.
With `Cc1ccc(CCN2C(=O)C(=O)N(CC(=O)O)C2=O)cc1`, the inhibition in assay [1] stood at 42%.
The compound `COc1ccc(CCN2C(=O)C(=O)N(CC(=O)O)C2=O)cc1OC` gave an inhibition in assay [1] of 42%.
In turn, `O=C(O)CN1C(=O)C(=O)N(Cc2ccc(Br)cc2)C1=O` registered an inhibition in assay [1] of 65%.
As for `O=C(O)CN1C(=O)C(=O)N(Cc2ccc([N+](=O)[O-])cc2)C1=O`, the inhibition in assay [1] was found to be 26%.
Regarding `COc1ccc(CN2C(=O)C(=O)N(CC(=O)O)C2=O)cc1OC`, in assay [1], the inhibition came out at 29%.
Consider `CCOC(=O)CN1C(=O)C(=O)N(Cc2cccc([N+](=O)[O-])c2)C1=O`, for which, in assay [1], the inhibition stood at 31%.
In assay [1], `O=C(O)CN1C(=O)C(=O)N(CCc2ccccc2Cl)C1=O` had an inhibition of 37%.
In the case of `O=C(O)CN1C(=O)C(=O)N(CCCc2ccccc2)C1=O`, the inhibition in assay [1] was 16%.
For `O=C(O)CN1C(=O)C(=O)N(Cc2ccc(Cl)cc2Cl)C1=O`, the IC50 (usually the point on the concentration scale where inhibition reaches its midpoint) in assay [2] stood at 100 nM; in assay [3], 46000 nM. Also, the inhibition in assay [1] was found to be 68%. Besides, in assay [4], the Ratio turned out to be 460.
`O=C(O)CN1C(=O)C(=O)N(Cc2ccc(F)cc2)C1=O`: the inhibition in assay [1] amounted to 9%.
`O=C(O)CN1C(=O)C(=O)N(CCCCc2ccccc2)C1=O` registered an inhibition in assay [1] of 25%.
In assay [1], `O=C(O)CN1C(=O)C(=O)N(CCc2ccccc2)C1=O` showed an inhibition of 30%.
For `COc1cccc(CN2C(=O)C(=O)N(CC(=O)O)C2=O)c1`, the inhibition in assay [1] is 44%.
The compound `COc1ccccc1CN1C(=O)C(=O)N(CC(=O)O)C1=O` yielded an inhibition in assay [1] of 16%.
In the case of `O=C(O)CN1C(=O)C(=O)N(Cc2ccc(Cl)cc2)C1=O`, the inhibition in assay [1] was found to be 56%.
Still for that read-out and setting: to `Cc1ccc(CN2C(=O)C(=O)N(CC(=O)O)C2=O)cc1` belongs 30%; to `O=C(O)CN1C(=O)C(=O)N(Cc2cccc(Cl)c2)C1=O`, 31%; to `O=C(O)CN1C(=O)C(=O)N(Cc2ccccc2[N+](=O)[O-])C1=O`, 66%.
The compound `O=C(O)CN1C(=O)C(=O)N(Cc2ccccc2Cl)C1=O` returned an inhibition in assay [1] of 32%.
In assay [1], `O=C(O)CN1C(=O)C(=O)N(Cc2ccccc2)C1=O` had an inhibition of 17%.
